{"data": "Assay results from different studies", "target": "Serine/threonine-protein kinase 38 (STK38, Homo sapiens, UniProt Q15208)", "note": "Compare with care: the assays were run in different laboratories."}
{"SMILES": "CCOC(=O)c1cc2cc(-c3cc(C(=O)NCc4ccc(C(=O)O)cc4)nn3C)ccc2[nH]1", "observed": "cell-free assay", "method": "competition with immobilised ligand", "concentration": "0.1 µM", "remaining binding": "95%"}
{"SMILES": "CN(C)c1ncc(F)c(-c2cnn3ncccc23)n1", "observed": "binding", "concentration": "1 µM", "remaining binding": "90%"}
{"SMILES": "CCN1CCN(Cc2ccc(C(=O)Nc3ccc(C)c(Oc4ccc5c(c4)CC(=O)N5)c3)cc2C(F)(F)F)CC1", "observed": "binding", "method": "competition with immobilised ligand", "concentration": "1 µM", "remaining binding": "100%"}
{"SMILES": "Cc1c(NC(=O)c2cc(C(N)=O)nc3cc(F)ccc23)c(C(F)(F)F)nn1Cc1ccc(C(C)(C)C)cc1", "observed": "cell-free assay", "method": "competition with immobilised ligand", "concentration": "1 µM", "remaining binding": "93%"}
{"SMILES": "c1cncc(-c2cccc(Nc3nccc(NC4CCCCC4)n3)c2)c1", "observed": "binding", "method": "competition with immobilised ligand", "concentration": "10 µM", "remaining binding": "89%"}
{"SMILES": "COc1ccnn2ncc(-c3ccnc(N(C)C)n3)c12", "observed": "binding", "concentration": "1 µM", "remaining binding": "100%"}
{"SMILES": "Cc1nc(N2CC[C@@H](O)C2)ncc1-c1cc(C(F)(F)F)cc2[nH]ncc12", "observed": "binding", "method": "competition with immobilised ligand", "concentration": "1 µM", "remaining binding": "95%"}
{"SMILES": "Cc1cnn2ncc(-c3ccnc(N(C)C)n3)c2c1", "observed": "binding", "concentration": "1 µM", "remaining binding": "100%"}
{"SMILES": "CCS(=O)(=O)c1cc2cc(C[C@@](O)(CC(C)(C)c3ccc(F)cc3C(N)=O)C(F)(F)F)[nH]c2cn1", "observed": "cell-free assay", "method": "competition with immobilised ligand", "concentration": "1 µM", "remaining binding": "76%"}
{"SMILES": "O=C(c1ccc(Nc2nccc(-c3cc4ccccc4s3)n2)cc1)N1CCC(N2CCCC2)CC1", "observed": "binding", "method": "competition with immobilised ligand", "concentration": "1 µM", "remaining binding": "76%"}
{"SMILES": "C=CC(=O)N1CCC(C(=O)NCC(=O)N2CCN(c3nc(-c4cnc(N)nc4C(F)F)nc(N4CCOCC4)n3)CC2)CC1", "observed": "binding", "method": "competition with immobilised ligand", "concentration": "1 µM", "remaining binding": "88%"}
{"SMILES": "COc1ccc2c(O[C@@H]3C[C@H]4C(=O)N[C@]5(C(=O)O)CC5/C=C\\CCCCC[C@H](NC(=O)OC5CCCC5)C(=O)N4C3)cc(-c3csc(NC(=O)C(C)C)n3)nc2c1C (stereo partly drawn)", "observed": "cell-free assay", "method": "competition with immobilised ligand", "concentration": "1 µM", "remaining binding": "50%"}
{"SMILES": "O=C(c1ccc(Nc2ncc(Cl)c(-c3ccc(Cl)s3)n2)cc1)N1CCC(N2CCCC2)CC1", "observed": "binding", "method": "competition with immobilised ligand", "concentration": "1 µM", "remaining binding": "67%"}
{"SMILES": "FC(F)(F)Oc1cccc(-c2cnc3ccc(-c4ccncc4)nn23)c1", "observed": "cell-free assay", "method": "competition with immobilised ligand", "concentration": "5 µM", "remaining binding": "80%"}
{"SMILES": "C[C@@H]1CCN(c2nccc(-c3cnn4ncccc34)n2)C1", "observed": "binding", "concentration": "1 µM", "remaining binding": "72%"}
{"SMILES": "C[C@@]1(Cc2ccc(C#N)cc2)C(=O)N(c2cc(Cl)cc(Cl)c2)c2ncc(C(=O)NC3(c4nc(C5CCC5)no4)CC3)n21", "observed": "cell-free assay", "method": "competition with immobilised ligand", "concentration": "1 µM", "remaining binding": "100%"}
{"SMILES": "c1cnn2ncc(-c3ccnc(N4CCC45COC5)n3)c2c1", "observed": "binding", "concentration": "1 µM", "remaining binding": "87%"}
{"SMILES": "COc1cnc(Nc2cccc(S(N)(=O)=O)c2)nc1N1CCN(c2ccccc2)CC1", "observed": "binding", "method": "competition with immobilised ligand", "concentration": "1 µM", "remaining binding": "78%"}
{"SMILES": "N[C@@H]1CCN(c2nccc(-c3cnn4ncccc34)n2)C1", "observed": "binding", "concentration": "1 µM", "remaining binding": "84%"}
{"SMILES": "O=C(NCC1CCOCC1)c1n[nH]cc1NC(=O)c1c(F)cccc1F", "observed": "binding", "method": "competition with immobilised ligand", "concentration": "1 µM", "remaining binding": "84%"}
{"SMILES": "O=C(c1ccc(Nc2ncc(Cl)c(-c3cc4ccccc4s3)n2)cc1)N1CCC(N2CCCC2)CC1", "observed": "binding", "method": "competition with immobilised ligand", "concentration": "1 µM", "remaining binding": "78%"}
